Data set [1] relates to Mycobacterium tuberculosis. The data set is described as follows: Antimycobacterial activity against Mycobacterium tuberculosis Kurono infected ICR mouse assessed as reduction in viable lung bacterial count at 5 mg/kg, po administered once daily measured after 28 days. The data set is classed as functional. Put shortly:
(§1)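 ICR mice infected via caudal vein with 8.6 × 10^4 CFU M. tuberculosis Kurono; after 28 d, stratified randomisation (n = 5/group), then oral dosing once daily for 28 d in 5% gum arabic, 2-fold dose series. Lungs homogenised in water, dilutions plated on 7H11 agar, colonies counted after 14 d at 37 °C; log10 CFU.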

Data set [2] can be described thus: AUC (0 to t) in human at 300 mg, po. To be noted: plasma. The data set is classed as ADME, organism-based.
The target of the next data set is T1, CYP2A6 (Homo sapiens, UniProt P11509).
T1 sequence (P11509 whole entry): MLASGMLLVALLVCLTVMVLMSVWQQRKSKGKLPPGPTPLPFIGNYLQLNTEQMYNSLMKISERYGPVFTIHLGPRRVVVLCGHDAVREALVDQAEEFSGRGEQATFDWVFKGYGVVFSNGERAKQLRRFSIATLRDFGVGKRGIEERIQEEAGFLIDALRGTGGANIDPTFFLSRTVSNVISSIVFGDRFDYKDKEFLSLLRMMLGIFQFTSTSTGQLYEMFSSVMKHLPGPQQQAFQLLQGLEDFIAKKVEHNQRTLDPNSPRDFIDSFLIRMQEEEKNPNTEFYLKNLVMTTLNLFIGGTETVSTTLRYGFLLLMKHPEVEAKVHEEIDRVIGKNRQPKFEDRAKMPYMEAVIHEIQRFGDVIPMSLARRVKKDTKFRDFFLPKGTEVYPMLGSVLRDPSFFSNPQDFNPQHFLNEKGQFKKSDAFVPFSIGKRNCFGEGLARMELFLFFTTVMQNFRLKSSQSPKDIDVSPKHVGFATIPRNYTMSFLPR
The data set is described as follows: Effect on CYP2A6 in human liver assessed as coumarin 7-hydroxylation at 100 uM relative to control. The data set is classed as ADME, tissue-based. To be noted: probe coumarin, read-out: Activity.

In another data set the target is CYP2E1 (Homo sapiens, UniProt P05181). The data set is described as follows: Effect on CYP2E1 in human liver assessed as chlorzoxazone 6-hydroxylation at 100 uM relative to control. It counts as ADME, tissue-based. To be noted: probe chlorzoxazone, read-out: Activity.
Sequence of CYP2E1 (P05181 whole entry): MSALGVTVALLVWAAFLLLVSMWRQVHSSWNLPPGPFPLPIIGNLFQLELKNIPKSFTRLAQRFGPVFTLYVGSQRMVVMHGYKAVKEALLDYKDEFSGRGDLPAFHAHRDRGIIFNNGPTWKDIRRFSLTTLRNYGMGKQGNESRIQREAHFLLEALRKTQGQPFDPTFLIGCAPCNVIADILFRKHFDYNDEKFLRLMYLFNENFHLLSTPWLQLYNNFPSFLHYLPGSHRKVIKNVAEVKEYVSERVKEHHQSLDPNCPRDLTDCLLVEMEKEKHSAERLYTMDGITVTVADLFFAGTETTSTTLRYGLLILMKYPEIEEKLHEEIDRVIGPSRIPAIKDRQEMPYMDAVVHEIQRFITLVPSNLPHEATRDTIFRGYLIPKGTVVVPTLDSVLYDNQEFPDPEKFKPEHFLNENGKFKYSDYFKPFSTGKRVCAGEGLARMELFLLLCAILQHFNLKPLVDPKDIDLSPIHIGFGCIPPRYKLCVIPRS
Data set [3] has as its system Mycobacterium tuberculosis. Put plainly: Antimycobacterial activity against Mycobacterium tuberculosis Kurono infected ICR mouse assessed as reduction in viable lung bacterial count at 3.5 mg/kg, po administered once daily measured after 28 days. It counts as functional. An outline of the steps: as §1
Data set [4] can be described thus: Plasma concentration in Mycobacterium bovis BCG infected tuberculosis mouse model at 5 mg/kg, po after 0.5 hrs. The data set is classed as ADME, organism-based. Also noted: dose 5 mg/kg, route oral. Put shortly:
(§2)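 The agent, dissolved or suspended in 5% gum arabic, was then given orally. At each time point, about 1 ml of blood was drawn from the abdominal post cava under ether into a heparinised syringe and centrifuged at 3,000 rpm, 5 °C. Plasma (0.1 ml) was mixed with 0.2 ml acetonitrile.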

The nature of data set [5]: Plasma concentration in Mycobacterium bovis BCG infected tuberculosis mouse model at 5 mg/kg, po after 1 hr. The data set is classed as ADME, organism-based. On the set-up: dose 5 mg/kg, route oral. Put shortly: as §2
Data set [6] is described as follows: Plasma concentration in Mycobacterium bovis BCG infected tuberculosis mouse model at 5 mg/kg, po after 2 hrs. It counts as ADME, organism-based. On the set-up: dose 5 mg/kg, route oral. Put shortly:
as §2

The nature of data set [7]: Plasma concentration in Mycobacterium bovis BCG infected tuberculosis mouse model at 5 mg/kg, po after 4 hrs. The data set is classed as ADME, organism-based. Also noted: dose 5 mg/kg, route oral. Put shortly:
as §2

The nature of data set [8]: Plasma concentration in Mycobacterium bovis BCG infected tuberculosis mouse model at 5 mg/kg, po after 8 hrs. The data set is classed as ADME, organism-based. Also noted: dose 5 mg/kg, route oral. An outline of the steps: as §2
Data set [9] can be described thus: Plasma concentration in Mycobacterium bovis BCG infected tuberculosis mouse model at 5 mg/kg, po after 16 hrs. The data set is classed as ADME, organism-based. Also noted: dose 5 mg/kg, route oral. An outline of the steps:
as §2

The subject of data set [10] is Mycobacterium tuberculosis. The data set is described as follows: Antimycobacterial activity against Mycobacterium tuberculosis Kurono infected po dosed BALB/c mouse assessed as reduction in viable lung bacterial count administered once daily. It counts as functional, organism-based. An outline of the steps: (§3)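 From day 1, randomised by body weight (n = 5/group) and dosed orally once daily for 10 d, 10 to 0.313 mg/kg in 2-fold steps, in 5% gum arabic. Lung homogenates plated on 7H11 agar, colonies counted after 14 d; log10 CFU.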

Data set [11] has as its system Mycobacterium tuberculosis. The data set is described as follows: Antimycobacterial activity against Mycobacterium tuberculosis Kurono infected po dosed immunocompromized BALB/c mouse assessed as reduction in viable lung bacterial count administered once daily. The data set is classed as functional, organism-based. An outline of the steps: as §3
In data set [12] the test system is Liver microsomes. Put plainly: Stability in human liver microsomes. The data set is classed as ADME, Microsome. An outline of the steps:
(§4)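 Liver microsomes (1 mg/ml protein) incubated with 100 µM drug, 2.5 mM NADPH and 2.5 mM NADH in 100 mM phosphate pH 7.4 with 1% DMSO. Run in duplicate, 2 h at 37 °C with shaking. Extracted with acetonitrile/ethyl acetate; analysed by HPLC and LC-ESI-MS/MS.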
For orientation: Microsomes from liver hold many membrane-bound enzymes, among them those of drug oxidation.

The test system of data set [13] is Liver microsomes. The data set is described as follows: Stability in rat liver microsomes. It counts as ADME, Microsome. An outline of the steps: as §4
The nature of data set [14]: Stability in mouse liver microsomes. It counts as ADME, Microsome. An outline of the steps:
as §4

Data set [15] can be described thus: Stability in dog liver microsomes. It counts as ADME, Canis lupus familiaris, Microsome. Put shortly:
as §4

The nature of data set [16]: Stability in rabbit liver microsomes. It counts as ADME, Oryctolagus cuniculus, Microsome. An outline of the steps:
as §4

The nature of data set [17]: Stability in monkey liver microsomes. The data set is classed as ADME, Macaca mulatta, Microsome. To be noted: rhesus monkey. An outline of the steps: as §4
Data set [18] deals with Salmonella typhimurium. The data set is described as follows: Toxic mutagenic effect in Salmonella Typhimurium TA1535 in presence of rat liver microsomes after 48 hrs by bacterial reverse mutation test. To be noted: salmonella enterica subsp. enterica serovar typhimurium. The data set is classed as toxicity, organism-based.
Data set [19] relates to Salmonella typhimurium. Put plainly: Toxic mutagenic effect in Salmonella Typhimurium TA1537 in presence of rat liver microsomes after 48 hrs by bacterial reverse mutation test. The data set is classed as toxicity, organism-based. To be noted: salmonella enterica subsp. enterica serovar typhimurium.
In data set [20] the test system is Mycobacterium tuberculosis. Put plainly: Antimycobacterial activity against Mycobacterium tuberculosis H37Rv in human THP1 cells after 4 hrs. It counts as functional, organism-based. To be noted: THP-1. An outline of the steps: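 PMA-differentiated human THP-1 macrophages infected 4 h with H37Rv, washed, then 20 µg/ml SM for 20 h to kill extracellular bacilli. Compound pulse for 4 h, washout, further 68-h culture. Lysis in 0.1% SDS, plating on 7H11 agar, colonies counted after 16 d at 37 °C; n = 3.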

The subject of data set [21] is Salmonella typhimurium. The data set is described as follows: Toxic mutagenic effect in Salmonella Typhimurium TA98 in presence of rat liver microsomes after 48 hrs by bacterial reverse mutation test. The data set is classed as toxicity, organism-based. To be noted: salmonella enterica subsp. enterica serovar typhimurium.
The test system of data set [22] is Salmonella typhimurium. The data set is described as follows: Toxic mutagenic effect in Salmonella Typhimurium TA100 in presence of rat liver microsomes after 48 hrs by bacterial reverse mutation test. To be noted: salmonella enterica subsp. enterica serovar typhimurium. It counts as toxicity, organism-based.
A further data set concerns the target T2, CYP1A1/CYP1A2 (Homo sapiens, UniProt P04798).
T2 sequence (P04798 whole entry): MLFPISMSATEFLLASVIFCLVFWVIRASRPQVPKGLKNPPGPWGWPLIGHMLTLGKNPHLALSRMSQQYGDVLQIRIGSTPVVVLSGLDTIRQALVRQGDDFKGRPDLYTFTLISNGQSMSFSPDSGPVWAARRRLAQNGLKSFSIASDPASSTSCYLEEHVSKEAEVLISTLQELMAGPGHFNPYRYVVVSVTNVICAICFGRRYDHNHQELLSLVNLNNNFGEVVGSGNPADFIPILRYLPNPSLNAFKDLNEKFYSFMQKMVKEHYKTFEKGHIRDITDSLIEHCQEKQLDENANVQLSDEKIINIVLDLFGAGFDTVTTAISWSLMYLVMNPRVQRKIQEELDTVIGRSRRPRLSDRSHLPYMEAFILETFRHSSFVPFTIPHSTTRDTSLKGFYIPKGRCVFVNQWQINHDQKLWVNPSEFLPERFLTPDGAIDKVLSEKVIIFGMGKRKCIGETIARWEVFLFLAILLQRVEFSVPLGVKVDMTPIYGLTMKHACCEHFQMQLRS
The data set is described as follows: Effect on CYP1A1/CYP1A2 in human liver assessed as 7-ethoxyresorufin O-deethylation at 100 uM relative to control. The data set is classed as ADME, tissue-based. To be noted: probe 7-ethoxyresorufin, read-out: Activity. An outline of the steps: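 Human liver microsomes (0.1–0.5 mg protein) in 0.1 M phosphate pH 7.4 with 0.1 mM EDTA and NADPH-generating system. […] Metabolite formation by HPLC, in triplicate; mean expressed as % of control.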

Data set [23] deals with Mycobacterium tuberculosis. Put plainly: Antimycobacterial activity against Mycobacterium tuberculosis Kurono infected ICR mouse assessed as reduction in viable lung bacterial count at 160 mg/kg, po administered once daily measured after 28 days. It counts as functional. An outline of the steps: as §1
The test system of data set [24] is Mycobacterium tuberculosis. The data set is described as follows: Antimycobacterial activity against Mycobacterium tuberculosis Kurono infected ICR mouse assessed as reduction in viable lung bacterial count at 40 mg/kg, po administered once daily measured after 28 days. It counts as functional. An outline of the steps: as §1
Data set [25] in a line: Cmax in human at 850 mg, po. It counts as ADME, organism-based. To be noted: in vivo. On the set-up: dose 850 mg, route oral.
The nature of data set [26]: AUC (0 to t) in human at 850 mg, po. The data set is classed as ADME, organism-based. To be noted: plasma.

The values that follow come from ChEMBL document CHEMBL1143402 (PLoS Med, 2006).

On to `NNC(=O)c1ccncc1` [ISONIAZID], for which the Activity in data set [1] came to 95%. In data set [2], this molecule showed an AUC(0-t) of 22900 ng·h/mL.
For `CCN(CC)C(=S)S` [DITIOCARB], the activity at 100 µM on CYP2A6 stood at 38.2%; on CYP2E1, 55%.
With `CO[C@H]1/C=C/O[C@@]2(C)Oc3c(C)c(O)c4c(O)c(c(/C=N/N5CCN(C)CC5)c(O)c4c3C2=O)NC(=O)/C(C)=C\C=C\[C@H](C)[C@H](O)[C@@H](C)[C@@H](O)[C@@H](C)[C@H](OC(C)=O)[C@@H]1C` [RIFAMPIN], the Activity in data set [3] turned out to be 95%. Moreover, the concentration at 0.5 h in data set [4] worked out at 3330 ng/mL. Moreover, in [5], the concentration at 1 h amounted to 4490 ng/mL. The concentration at 2 h in [6] is 4520 ng/mL. In addition, the concentration at 4 h in [7] was 3820 ng/mL. The same molecule had a concentration at 8 h in [8] of 3180 ng/mL. This molecule returned a concentration at 16 h in data set [9] of 660 ng/mL.
Regarding `C[C@]1(COc2ccc(N3CCC(Oc4ccc(OC(F)(F)F)cc4)CC3)cc2)Cn2cc([N+](=O)[O-])nc2O1`, the Activity result in [10] was “Dose-dependent effect”; in data set [11], “Dose-dependent effect”; in the data set with Liver microsomes [12], “Stable”; in the data set with Liver microsomes [13], “Stable”; in data set [14], “Stable”; in data set [15], “Stable”. The Activity entry is “Stable” in [16]; “Stable” in [17]; “Non-toxic” in the data set on Salmonella typhimurium [18]; “Non-toxic” in the data set with Salmonella typhimurium [19]; “Dose-dependent effect” in [20]; “Non-toxic” in the data set with Salmonella typhimurium [21]. Further, the Activity entry with Salmonella typhimurium [22] was “Non-toxic”.
In the case of `O=c1cc(-c2ccccc2)oc2c1ccc1ccccc12` [ALPHA-NAPHTHOFLAVONE], the activity at 100 µM on CYP1A1/CYP1A2 came to 3.8%.
Consider `NC(=O)c1cnccn1` [PYRAZINAMIDE], for which the Activity in [23] was 95%.
Take `CN[C@@H]1[C@H](O[C@H]2[C@H](O[C@H]3[C@H](O)[C@@H](O)[C@H](N=C(N)N)[C@@H](O)[C@@H]3N=C(N)N)O[C@@H](C)[C@]2(O)C=O)O[C@@H](CO)[C@H](O)[C@H]1O` [STREPTOMYCIN]: in data set [24], the Activity is recorded as 95%.
For `CC[C@@H](CO)NCCN[C@@H](CC)CO` [ETHAMBUTOL], the Activity in [23] was determined as 95%. Moreover, in [25], the Cmax is 3700 ng/mL. The same molecule gave an area under the curve AUC(0-t) in [26] of 13000 ng·h/mL.

One may read the AUC(0-t) as the area under the concentration-time curve up to a stated or last time point. One may read the Cmax as the highest concentration seen after dosing.
